Our source for the EC50, selectivity ratio and IC50 values is ChEMBL document CHEMBL1131182, “Anti-AIDS agents. 34. Synthesis and structure-activity relationships of betulin derivatives as anti-HIV agents” (J Med Chem, 1998).

Series [1] deals with H9. Kind of series: Anti-HIV activity was measured in […] by MAGI assay. Particulars: Homo sapiens. The series is classed as functional, cell-based. In short, it runs like this: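 HeLa-CD4/β-gal cells were plated at 10 000/well in DMEM with G418 500 µg/mL and hygromycin 250 µg/mL for 1 day. They were then infected with virus dilutions in the presence of varying drug for 2 days at 37 °C. Cells were fixed (1% formaldehyde, 0.2% glutaraldehyde) and stained with X-gal 0.4 mg/mL. Blue cells were counted, and EC50 was taken as a 50% reduction in infected cells.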

The nature of series [2]: Therapeutic Index is the […] of the IC50 to that of EC50. It counts as cell-based. Particulars: human, H9 cells; read-out: TI.
Series [3] has as its system H9. Kind of series: Anti-HIV activity against acutely infected H9 lymphocytes. Activity expressed as concentration of compound able to suppress HIV replication by 50%. It counts as functional, cell-based. To be noted: Homo sapiens. In short, it runs like this: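 H9 cells (RPMI 1640, 10% FCS, L-glutamine, 37 °C, 5% CO2, log phase) infected 1 h with HIV-1 IIIB at MOI 0.1-0.01, washed and plated at 4 × 10^5 cells/mL with DMSO-dissolved samples (screen 100, 20, 4, 0.8 µg/mL final, further dilutions for actives). After 4 days, supernatant p24 was measured by antigen-capture ELISA against a standard curve. EC50 is 50% suppression of replication; at least two experiments averaged.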

For series [4], the system named is H9. Kind of series: Anti-HIV activity against acutely infected H9 lymphocytes. Activity expressed as concentration of compound toxic to 50% of mock-infected H9 cells. To be noted: Homo sapiens. The series is classed as functional, cell-based. In a few lines: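 Uninfected H9 cells were exposed to DMSO-dissolved samples (screen 100, 20, 4, 0.8 µg/mL final) for 4 days at 37 °C, 5% CO2. Remaining cells were counted with a counter against medium-only controls. IC50 is the concentration toxic to 50% of mock-infected cells; at least two experiments averaged.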

A word on the EC50: it is the concentration giving half of the maximal effect. A high value points to a need for much substance. As usually defined, the IC50 is the concentration that inhibits the measured activity by half.

Each structure is given as a SMILES string.

Turning to `Cc1cn([C@H]2C[C@H](N=[N+]=[N-])[C@@H](CO)O2)c(=O)[nH]c1=O` [ZIDOVUDINE], it took 0.037 µM to reach a half-maximal effect in the series on H9 [1] (EC50).
As for `C=C(C)[C@@H]1CC[C@]2(/C=N/O)CC[C@]3(C)[C@H](CC[C@@H]4[C@@]5(C)CC/C(=N\O)C(C)(C)[C@@H]5CC[C@]43C)[C@@H]12` [BETULIN-3,28-DIOXIME], in series [2], the selectivity ratio worked out at 5.1. Moreover, the EC50 with H9 [3] is 1.07 µM. In the series with H9 [4], this compound yielded an IC50 of 5.47 µM.
In the same order, the values of `CC(C)[C@@H]1CC[C@]2(COC(=O)CCCC(=O)O)CC[C@]3(C)[C@H](CC[C@@H]4[C@@]5(C)CC[C@H](OC(=O)CCCC(=O)O)C(C)(C)[C@@H]5CC[C@]43C)[C@@H]12` are 17, 1.6 µM and 26.3 µM.
Turning to `C=C(C)[C@@H]1CC[C@]2(C=O)CC[C@]3(C)[C@H](CC[C@@H]4[C@@]5(C)CCC(=O)C(C)(C)[C@@H]5CC[C@]43C)[C@@H]12` [BETULONAL], in series [2], the selectivity ratio worked out at 1.1. Further, the EC50 in the series on H9 [3] came to 45.6 µM. The compound also came in with an IC50 with H9 [4] of 49 µM.
In the same order, the values of `CC(C)[C@@H]1CC[C@]2(COC(=O)CCC(=O)O)CC[C@]3(C)[C@H](CC[C@@H]4[C@@]5(C)CC[C@H](OC(=O)CCC(=O)O)C(C)(C)[C@@H]5CC[C@]43C)[C@@H]12` are 6.2, 4.7 µM and 28.8 µM.
As to `C=C(C)[C@@H]1CC[C@]2(COC(=O)CC3(CC(=O)O)CCCC3)CC[C@]3(C)[C@H](CC[C@@H]4[C@@]5(C)CCC(=O)C(C)(C)[C@@H]5CC[C@]43C)[C@@H]12`, the selectivity ratio in series [2] came out at 3. Also, a half-maximal effect in the series with H9 [3] (EC50) was put at 4.3 µM. In addition, the IC50 with H9 [4] is 12.8 µM.
